A selection: hits, their analogues and other compounds. The true share with any hit is near 0.86%.
DTT redox prof: compounds producing H2O2 with reducing agent – biochemical, NIH compound library profiling, artefact control for MLSCN library redox annotation, primary screen | DTT-dependent redox cycling H2O2, phenol red/HRP absorbance; 100% = 100 µM peroxide control, 0% = buffer | activation, % at 10 µM | actives 0.03% (n = 200,000);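 active = activation of at least 50% relative to the plate's high and low controls in the primary single-dose screen; inactive = activation below 50%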;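 also: compound incubated with DTT at 0.8 mM final as the reducing agent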
PERK inh: block of dimerizer-induced PERK translation repression, primary screen, PERK inhibitor project, CHO PERK-DD cells, SEAP luminescence, HTS; inhibition, % at 5.6 µM; CHO PERK-DD fusion, SEAP luminescence translation reporter; Eukaryotic translation initiation factor 2-alpha kinase 3 (Homo sapiens), Q9NZJ5; AID 1416, 2008; actives 0.17% (n = 220,000);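 active = inhibition above the mean inhibition of all tested compounds plus 3 SD, set separately per screening campaign, cut at about 2.9% in these data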;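 also: PERK kinase domain activated by AP20187 dimerizer at 100 nM; 0% = DMSO with dimerizer and 100% = rapamycin at 8.4 µM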
TNAP inh hiacc: human TNAP enzyme inhibitors, primary screen, biochemical, luminescent, high phosphate acceptor level, uHTS. Alkaline phosphatase, tissue-nonspecific isozyme (Homo sapiens), P05186. purified TNAP, CDP-star luminescence, 1 M DEA. inhibition, % at 20 µM. actives 0.03% (n = 200,000);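 active = over 50% inhibition of tissue-nonspecific alkaline phosphatase at 20 µM in the single-dose screen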;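 also: plate controls were DMSO wells for no effect and EDTA-quenched wells as full inhibition for full effect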
TNAP inh noacc: human TNAP enzyme inhibitors, primary screen, biochemical, luminescent, no phosphate acceptor, uHTS; Alkaline phosphatase, tissue-nonspecific isozyme (Homo sapiens), P05186; purified TNAP, CDP-star luminescence, 30 min; inhibition, % at 20 µM; actives 0.26% (n = 200,000); AID 1012, 2008;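 active = tissue-nonspecific alkaline phosphatase inhibition above about 50% at 20 µM in the single-dose screen, limit read from the data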;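 also: 0% = DMSO negative control and 100% = EDTA positive control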
p97 inhibitor: inhibitors of human p97 ATPase, primary screen, biochemical; recombinant p97 ATPase, Kinase-Glo ATP luminescence, 3 h; inhibition, % at 8 µM; actives 0.42% (n = 220,000); in the data active = inhibition above about 15%;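 also: 0% = DMSO vehicle and 100% = wells lacking enzyme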
Target sequence (P55072 whole entry, looked up): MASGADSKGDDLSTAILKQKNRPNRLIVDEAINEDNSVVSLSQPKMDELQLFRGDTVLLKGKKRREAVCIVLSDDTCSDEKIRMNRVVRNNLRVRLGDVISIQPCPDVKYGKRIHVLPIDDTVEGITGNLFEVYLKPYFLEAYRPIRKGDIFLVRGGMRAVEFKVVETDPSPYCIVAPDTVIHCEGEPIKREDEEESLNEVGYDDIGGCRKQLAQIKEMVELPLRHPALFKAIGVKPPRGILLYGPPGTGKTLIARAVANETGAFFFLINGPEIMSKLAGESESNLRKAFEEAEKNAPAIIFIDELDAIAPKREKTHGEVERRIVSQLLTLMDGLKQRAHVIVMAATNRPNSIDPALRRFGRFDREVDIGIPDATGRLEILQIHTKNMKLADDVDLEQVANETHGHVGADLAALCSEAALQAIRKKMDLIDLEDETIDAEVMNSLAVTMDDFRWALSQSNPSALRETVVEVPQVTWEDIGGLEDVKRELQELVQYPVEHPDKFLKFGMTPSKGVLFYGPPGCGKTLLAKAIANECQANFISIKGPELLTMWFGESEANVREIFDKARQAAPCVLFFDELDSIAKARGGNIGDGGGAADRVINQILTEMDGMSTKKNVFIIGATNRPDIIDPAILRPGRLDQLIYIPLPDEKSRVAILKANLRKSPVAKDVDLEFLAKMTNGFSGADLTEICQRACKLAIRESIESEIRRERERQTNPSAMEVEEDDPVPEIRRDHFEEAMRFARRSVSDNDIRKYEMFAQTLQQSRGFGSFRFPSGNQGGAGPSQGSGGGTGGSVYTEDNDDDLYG
TNAP act hi DEA: TNAP activators at high phosphate acceptor level, primary screen, biochemical, luminescence, uHTS; purified TNAP, CDP-star luminescence, 1 M DEA, 30 min; stronger effect = higher value; 0 = EDTA background, 1 = DMSO-only activity; activation factor at 20 µM; Alkaline phosphatase, tissue-nonspecific isozyme (Homo sapiens), P05186; 200,000 tested, under 10 active;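 active = activation factor at least 2 at 20 µM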
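Assay system: human TNAP; Input: enzyme diluted 1/800 final; Reagent: CDP-star luminogenic substrate at 100 µM final; Timing: 30 min, room temperature; Signal: luminescence; Evaluation: TNAP activation factor scaled between EDTA and DMSO control wells.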
p97 inh conf: p97 ATPase inhibitors, retest, confirmation, biochemical. shares compounds with p97 inhibitor. recombinant p97 ATPase, Kinase-Glo ATP luminescence. inhibition, % at 8 µM. actives 44% (n = 760);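 active = percent inhibition of p97 ATPase above a set limit, the primary screen's mean plus 3 SD, cut at about 15% in these data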;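 also: 0% = DMSO wells and 100% = wells lacking p97 protein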
The depositor's hits bear a star.

`CCOc1cc(C(=O)Nc2ccc(S(=O)(=O)NC3=NCCCCC3)cc2)cc(OCC)c1OCC` gave DTT redox prof -1, PERK inh 2, TNAP inh hiacc -4, TNAP inh noacc 0, p97 inhibitor -1 and TNAP act hi DEA 1.
For CC(C)(CC(=O)O)Cc1nc(-c2ccc(Cl)cc2)no1 the results were DTT redox prof 0, PERK inh 0, TNAP inh hiacc -3, TNAP inh noacc -10, p97 inhibitor 19*, TNAP act hi DEA 1 and p97 inh conf 3.
`Cc1c(O)ccc2c(O)c(NC(=O)c3ccc4c(c3)CCC(C)(C)O4)c(=O)oc12` gave PERK inh 2, p97 inhibitor 29* and p97 inh conf 0.
For Cc1sc2nc3ccc(N4CCCC4)nn3c(=O)c2c1C the results were DTT redox prof 0, PERK inh 1, TNAP inh hiacc 1, TNAP inh noacc -11, p97 inhibitor -3 and TNAP act hi DEA 1.
S=C(Nc1ccc(Cl)cc1)Nc1cccc2cnccc12 was read as DTT redox prof 1, PERK inh 0, TNAP inh hiacc 3, TNAP inh noacc 8, p97 inhibitor 18*, TNAP act hi DEA 1 and p97 inh conf 5.
Screening O=C(COC(=O)C1CCC1)Nc1ccccc1Sc1ccccc1 returned DTT redox prof 0, PERK inh 2, TNAP inh hiacc -2, TNAP inh noacc 3, p97 inhibitor 0 and TNAP act hi DEA 1.
`CCN(CC)c1cccc(OC2=NS(=O)(=O)c3ccccc32)c1` gave DTT redox prof 2, PERK inh 0, TNAP inh hiacc 3, TNAP inh noacc -3, p97 inhibitor 19*, TNAP act hi DEA 1 and p97 inh conf 9.
Screening Nc1nonc1-n1nnc(C(=O)N/N=C/c2ccc(OCc3ccc(F)cc3)cc2)c1COc1ccccc1 returned PERK inh 0 and p97 inhibitor 3.
Screening COC(=O)c1sc(-c2cccs2)cc1NC(=O)/C=C/C(=O)O returned PERK inh 0, p97 inhibitor 25* and p97 inh conf 23*.
For N=C(N)SCc1ncccc1O the results were PERK inh 2 and p97 inhibitor 5.
For O=C(CNC(=O)c1ccc(F)cc1)N/N=C/c1ccc(O)c([N+](=O)[O-])c1 the results were DTT redox prof 0, PERK inh 1, TNAP inh hiacc 10, TNAP inh noacc 13, p97 inhibitor 22*, TNAP act hi DEA 0.9 and p97 inh conf 5.
Screening COc1ccc(CCNC(=O)C(C)Sc2ccc(C)cc2)cc1OC (stereo not given) returned DTT redox prof -1, PERK inh 0, TNAP inh hiacc -1, TNAP inh noacc -14, p97 inhibitor -5 and TNAP act hi DEA 1.
CCOC(=O)c1nn(-c2ccc(F)cc2)c(C)c1C(C)=O was read as DTT redox prof 0, PERK inh 0, TNAP inh hiacc -4, TNAP inh noacc -3, p97 inhibitor 4 and TNAP act hi DEA 1.
S=c1[nH]nc(-c2ccccc2)n1/N=C/C=C/c1ccco1 was read as DTT redox prof 0, PERK inh 0, TNAP inh hiacc 3, TNAP inh noacc 10, p97 inhibitor 7 and TNAP act hi DEA 1.
COc1ccc(N(CC(=O)NCCC2=CCCCC2)S(=O)(=O)c2ccc(C)cc2)cc1OC was read as DTT redox prof 0, PERK inh 0, TNAP inh hiacc -4, TNAP inh noacc 1, p97 inhibitor 5 and TNAP act hi DEA 1.
CC/C(=C\C(=O)c1ccncc1)Nc1ccc(O)cc1 was read as DTT redox prof 6, PERK inh 0, TNAP inh hiacc 0, TNAP inh noacc 1, p97 inhibitor 21*, TNAP act hi DEA 1 and p97 inh conf 8.
`COc1ccc(CCNC(=O)CCNS(=O)(=O)c2cccc(Cl)c2)cc1OC` gave DTT redox prof -2, PERK inh -1, TNAP inh hiacc -3, TNAP inh noacc -8, p97 inhibitor -1 and TNAP act hi DEA 1.
`O=c1[nH]c(CN2CCCCC2)nc2ccccc12` gave DTT redox prof 2, PERK inh 0, TNAP inh hiacc -4, TNAP inh noacc -2, p97 inhibitor 25*, TNAP act hi DEA 1 and p97 inh conf 3.
N#CC1=C(N)NC(SCC(=O)c2ccc(Br)cc2)=C(C#N)C12CCCCC2 was read as DTT redox prof 0, PERK inh -1, TNAP inh hiacc 4, TNAP inh noacc 0, p97 inhibitor 15*, TNAP act hi DEA 1 and p97 inh conf 6.
COc1ccccc1-c1nnc2sc(COc3ccc(Cl)cc3)nn12 was read as DTT redox prof 1, PERK inh -1, TNAP inh hiacc -2, TNAP inh noacc -12, p97 inhibitor -6 and TNAP act hi DEA 1.
O=c1[nH]c(/C(Cl)=C/c2cc(Cl)ccc2O)nc2cc(Cl)ccc12 was read as DTT redox prof 0, PERK inh 0, TNAP inh hiacc -1, TNAP inh noacc -16, p97 inhibitor 29*, TNAP act hi DEA 1 and p97 inh conf 42*.
For C#CCOCCOCCOCCNc1nc(N2CCN(C(=O)[C@H](Cc3ccc(O)cc3)n3cc([C@@H](N)CC(C)C)nn3)CC2)nc(N2CCN(C(=O)[C@H](Cc3ccc(O)cc3)n3cc([C@@H](N)CC(C)C)nn3)CC2)n1 the results were DTT redox prof 1, PERK inh 1, TNAP inh hiacc -8, TNAP inh noacc -34, p97 inhibitor 18*, TNAP act hi DEA 1.1 and p97 inh conf 14.
`O=C(NC(=S)NCc1cccnc1)c1cccc2ccccc12` gave DTT redox prof 0, PERK inh 0, TNAP inh hiacc -1, TNAP inh noacc -8, p97 inhibitor 8 and TNAP act hi DEA 1.
For COc1ccc(C(=O)N2CCN(C(=O)Cc3ccccc3)CC2)cc1 the results were DTT redox prof -2, PERK inh 0, TNAP inh hiacc 2, TNAP inh noacc 12, p97 inhibitor -1 and TNAP act hi DEA 1.

High-throughput results deposited in PubChem BioAssay by several laboratories.
